In ChEMBL document CHEMBL4689842, “EUbOPEN Chemogenomics Library wave 1” (2021):

Test system: Fibroblast
Experiment: Multiplex assay against human fibroblast
Format: toxicity, cell-based
Procedure, shortened: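 Phenotypes for tubulin, mitochondrial mass and membrane permeability are expressed as per cents of healthy-nucleus cells. Cells were stained live at seeding with Hoechst33342, BioTracker Green Microtubule Cytoskeleton Dye, MitoTracker Red and Annexin V Alexa Fluor 680, then imaged after compound addition on a CQ1 microscope at 37°C and 5% CO2. Machine-learning gating in CellPathfinder separated Hoechst high-intensity objects from normal cells, divided normal cells by nuclear state (healthy, pyknosed, fragmented) and divided pyknosed cells into mitotic or apoptotic.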

[1] = 12 h, 1 µM, compound concentration 1 uM, replicate 1
[2] = 12 h, 1 µM, compound concentration 1 uM, replicate 2
[3] = 12 h, 10 µM, compound concentration 10 uM, replicate 1
[4] = 12 h, 10 µM, compound concentration 10 uM, replicate 2
[5] = 24 h, 1 µM, compound concentration 1 uM, replicate 1
[6] = 24 h, 1 µM, compound concentration 1 uM, replicate 2
[7] = 24 h, 10 µM, compound concentration 10 uM, replicate 1
[8] = 24 h, 10 µM, compound concentration 10 uM, replicate 2

Question: How did the “Population Fragmented Nuclei (%)” value [1] turn out when `COc1ccc(S(=O)(=O)N(CCO)c2ccccc2CN(C)C/C=C/c2ccc(Cl)cc2)cc1.O=P(O)(O)O` was run?
Answer: Its value is 35%.

Question: And the “Population Healthy Nuclei (%)” value [1]?
Answer: Its value is 51%.

Question: And the “Population Hoechst High Intensity Objects (%)” value [1]?
Answer: The value was 16%.

Question: What about the “Population Membrane Permeable-Phenotype (%)” value [1] of the same compound?
Answer: The value was 12%.

Question: What about the “Population Mitochondria Different-Phenotype (%)” value [1] of the same compound?
Answer: The value was 29%.

Question: What about the “Population Mitotic Cells (%)” value [1] of the same compound?
Answer: The value was 19%.

Question: What about the “Population Normal (%)” value [1] of the same compound?
Answer: The value was 83%.

Question: What about the “Population Pyknosed Nuclei (%)” value [1] of the same compound?
Answer: Its value is 13%.

Question: What about the “Population Tubulin-Different-Phenotype (%)” value [1] of the same compound?
Answer: Its value is 86%.

Question: And the “Total Cell Count” value [1]?
Answer: Its value is 278.

Question: And the “Population Apoptotic (%)” value [2]?
Answer: Its value is 80%.

Question: What about the “Population Fragmented Nuclei (%)” value [2] of the same compound?
Answer: Its value is 56%.

Question: What about the “Population Healthy Nuclei (%)” value [2] of the same compound?
Answer: The value was 33%.

Question: What about the “Population Hoechst High Intensity Objects (%)” value [2] of the same compound?
Answer: Its value is 33%.

Question: And the “Population Membrane Permeable-Phenotype (%)” value [2]?
Answer: The value was 11%.

Question: And the “Population Mitochondria Different-Phenotype (%)” value [2]?
Answer: The value was 88%.

Question: And the “Population Mitotic Cells (%)” value [2]?
Answer: The value was 20%.

Question: And the “Population Normal (%)” value [2]?
Answer: Its value is 66%.

Question: What about the “Population Pyknosed Nuclei (%)” value [2] of the same compound?
Answer: The value was 9%.

Question: And the “Population Tubulin-Different-Phenotype (%)” value [2]?
Answer: The value was 94%.

Question: What about the “Total Cell Count” value [2] of the same compound?
Answer: Its value is 77.

Question: And the “Population Apoptotic (%)” value [3]?
Answer: The value was 75%.

Question: What about the “Population Fragmented Nuclei (%)” value [3] of the same compound?
Answer: Its value is 32%.

Question: What about the “Population Healthy Nuclei (%)” value [3] of the same compound?
Answer: The value was 55%.

Question: What about the “Population Hoechst High Intensity Objects (%)” value [3] of the same compound?
Answer: The value was 10%.

Question: And the “Population Membrane Permeable-Phenotype (%)” value [3]?
Answer: Its value is 14%.

Question: What about the “Population Mitochondria Different-Phenotype (%)” value [3] of the same compound?
Answer: Its value is 5%.

Question: What about the “Population Mitotic Cells (%)” value [3] of the same compound?
Answer: The value was 25%.

Question: What about the “Population Normal (%)” value [3] of the same compound?
Answer: The value was 89%.

Question: What about the “Population Pyknosed Nuclei (%)” value [3] of the same compound?
Answer: The value was 12%.

Question: What about the “Population Tubulin-Different-Phenotype (%)” value [3] of the same compound?
Answer: Its value is 19%.

Question: What about the “Total Cell Count” value [3] of the same compound?
Answer: Its value is 179.

Question: What about the “Population Apoptotic (%)” value [4] of the same compound?
Answer: The value was 50%.

Question: And the “Population Fragmented Nuclei (%)” value [4]?
Answer: The value was 61%.

Question: And the “Population Healthy Nuclei (%)” value [4]?
Answer: The value was 34%.

Question: What about the “Population Hoechst High Intensity Objects (%)” value [4] of the same compound?
Answer: Its value is 44%.

Question: And the “Population Membrane Permeable-Phenotype (%)” value [4]?
Answer: Its value is 22%.

Question: What about the “Population Mitochondria Different-Phenotype (%)” value [4] of the same compound?
Answer: The value was 22%.

Question: And the “Population Mitotic Cells (%)” value [4]?
Answer: The value was 50%.

Question: What about the “Population Normal (%)” value [4] of the same compound?
Answer: Its value is 55%.

Question: What about the “Population Pyknosed Nuclei (%)” value [4] of the same compound?
Answer: Its value is 3%.

Question: What about the “Population Tubulin-Different-Phenotype (%)” value [4] of the same compound?
Answer: The value was 55%.

Question: What about the “Total Cell Count” value [4] of the same compound?
Answer: The value was 94.

Question: And the “Population Apoptotic (%)” value [5]?
Answer: The value was 80%.

Question: What about the “Population Fragmented Nuclei (%)” value [5] of the same compound?
Answer: Its value is 34%.

Question: What about the “Population Healthy Nuclei (%)” value [5] of the same compound?
Answer: The value was 55%.

Question: What about the “Population Hoechst High Intensity Objects (%)” value [5] of the same compound?
Answer: The value was 23%.

Question: And the “Population Membrane Permeable-Phenotype (%)” value [5]?
Answer: Its value is 5%.

Question: And the “Population Mitochondria Different-Phenotype (%)” value [5]?
Answer: Its value is 79%.

Question: And the “Population Mitotic Cells (%)” value [5]?
Answer: Its value is 20%.

Question: What about the “Population Normal (%)” value [5] of the same compound?
Answer: The value was 76%.

Question: What about the “Population Pyknosed Nuclei (%)” value [5] of the same compound?
Answer: Its value is 9%.

Question: What about the “Population Tubulin-Different-Phenotype (%)” value [5] of the same compound?
Answer: The value was 90%.

Question: And the “Total Cell Count” value [5]?
Answer: Its value is 264.

Question: What about the “Population Apoptotic (%)” value [6] of the same compound?
Answer: Its value is 100%.

Question: What about the “Population Fragmented Nuclei (%)” value [6] of the same compound?
Answer: The value was 48%.

Question: And the “Population Healthy Nuclei (%)” value [6]?
Answer: The value was 38%.

Question: And the “Population Hoechst High Intensity Objects (%)” value [6]?
Answer: Its value is 37%.

Question: And the “Population Membrane Permeable-Phenotype (%)” value [6]?
Answer: The value was 0%.

Question: And the “Population Mitochondria Different-Phenotype (%)” value [6]?
Answer: The value was 100%.

Question: And the “Population Mitotic Cells (%)” value [6]?
Answer: Its value is 0%.

Question: What about the “Population Normal (%)” value [6] of the same compound?
Answer: Its value is 62%.

Question: And the “Population Pyknosed Nuclei (%)” value [6]?
Answer: Its value is 12%.

Question: And the “Population Tubulin-Different-Phenotype (%)” value [6]?
Answer: The value was 88%.

Question: What about the “Total Cell Count” value [6] of the same compound?
Answer: The value was 75.

Question: What about the “Population Apoptotic (%)” value [7] of the same compound?
Answer: Its value is 69%.

Question: And the “Population Fragmented Nuclei (%)” value [7]?
Answer: Its value is 33%.

Question: What about the “Population Healthy Nuclei (%)” value [7] of the same compound?
Answer: The value was 52%.

Question: What about the “Population Hoechst High Intensity Objects (%)” value [7] of the same compound?
Answer: The value was 14%.

Question: And the “Population Membrane Permeable-Phenotype (%)” value [7]?
Answer: The value was 8%.

Question: And the “Population Mitochondria Different-Phenotype (%)” value [7]?
Answer: Its value is 3%.

Question: And the “Population Mitotic Cells (%)” value [7]?
Answer: The value was 30%.

Question: And the “Population Normal (%)” value [7]?
Answer: The value was 85%.

Question: What about the “Population Pyknosed Nuclei (%)” value [7] of the same compound?
Answer: Its value is 14%.

Question: What about the “Population Tubulin-Different-Phenotype (%)” value [7] of the same compound?
Answer: The value was 14%.

Question: And the “Total Cell Count” value [7]?
Answer: Its value is 186.

Question: What about the “Population Apoptotic (%)” value [8] of the same compound?
Answer: The value was 75%.

Question: And the “Population Fragmented Nuclei (%)” value [8]?
Answer: Its value is 71%.

Question: And the “Population Healthy Nuclei (%)” value [8]?
Answer: The value was 20%.

Question: And the “Population Hoechst High Intensity Objects (%)” value [8]?
Answer: Its value is 44%.

Question: And the “Population Membrane Permeable-Phenotype (%)” value [8]?
Answer: The value was 18%.

Question: What about the “Population Mitochondria Different-Phenotype (%)” value [8] of the same compound?
Answer: The value was 18%.

Question: What about the “Population Mitotic Cells (%)” value [8] of the same compound?
Answer: The value was 25%.

Question: What about the “Population Normal (%)” value [8] of the same compound?
Answer: Its value is 55%.

Question: And the “Population Pyknosed Nuclei (%)” value [8]?
Answer: The value was 7%.

Question: And the “Population Tubulin-Different-Phenotype (%)” value [8]?
Answer: The value was 36%.

Question: What about the “Total Cell Count” value [8] of the same compound?
Answer: Its value is 95.
